Screens from PubChem BioAssay.
OXTR potentiator – human OXTR potentiators, primary screen, fluorescence, CHO-OTR cells, Fluo-8 calcium; activation, % at 3 µM; Oxytocin receptor (Homo sapiens), P30559; Fluo-8 calcium fluorescence, potentiator mode; 0% = oxytocin EC15, 100% = EC100; actives 0.061% (n = 320,000);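 active = activation above that plate's cutoff, the mean activation of tested compounds plus 3 SD, cut at about 6.6% in these data, passing the limit was not always enough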
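Dosing: Single dose, 3.0 µM nominal final compound concentration | Material: Human OTR in CHO cells | Technique: Kinetic Fluo-8 calcium fluorescence | Benchmarks: EC15 oxytocin alone as 0%, 75 nM oxytocin as 100% | Probe or stimulus: Oxytocin at about EC15, sub-maximal agonist stimulus | Incubation: Compound 6 min at room temperature before oxytocin, 100 s read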
OXTR ag – human OXTR agonists, primary screen, fluorescence, CHO-OTR cells, Fluo-8 calcium | Oxytocin receptor (Homo sapiens), P30559 | Fluo-8 calcium fluorescence; normalized: DMSO 0%, oxytocin 100% | activation, % at 3 µM | actives 0.32% (n = 320,000);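 active = activation above the mean of all tested compounds plus 3 SD, cutoff set per screening run, cut at about 20% in these data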;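 note: peak over basal fluorescence ratio from a 100 s FLIPR kinetic read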
TAAR1 agonist – human TAAR1 agonists, primary screen, Fluo-8 calcium fluorescence, CHO RD-HGA16 cells | actives 0.99% (n = 360,000) | vehicle wells 0%, saturating PEA agonist 100% | AID 624467, 2012 | Trace amine-associated receptor 1 (Homo sapiens), Q96RJ0 | activation, % at 3 µM;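 active = activation above the mean activation of all test compounds in the run plus 3 SD, cut at about 38% in these data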
Target sequence (Q96RJ0 whole entry, looked up): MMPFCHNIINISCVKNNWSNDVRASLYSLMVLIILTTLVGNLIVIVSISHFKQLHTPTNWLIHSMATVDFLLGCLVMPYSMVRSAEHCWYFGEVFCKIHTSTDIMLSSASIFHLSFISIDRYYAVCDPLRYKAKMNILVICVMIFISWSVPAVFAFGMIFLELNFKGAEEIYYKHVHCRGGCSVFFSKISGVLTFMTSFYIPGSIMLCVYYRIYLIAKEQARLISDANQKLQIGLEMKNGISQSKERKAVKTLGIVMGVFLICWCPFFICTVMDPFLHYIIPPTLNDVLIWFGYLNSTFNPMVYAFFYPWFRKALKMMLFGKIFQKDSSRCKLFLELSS
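Benchmarks: low control DMSO, high control PEA (EC100); System: CHO RD-HGA16 cells carrying human TAAR1 plus Gα16; Detection: Fluo-8 fluorescence, 5 s baseline then 140 s kinetic read; Schedule: 17-24 h plating, Fluo-8 75 min 37 °C, 30 min RT; Read-out basis: % activation from peak over basal fluorescence ratio, DMSO-to-PEA scaled.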
V1aR counter – agonists of human V1a receptor, primary screen, counter-screen for OXTR agonist project, fluorescence, CHO-V1R cells; Fluo-8 calcium fluorescence, agonist mode; 0% DMSO, 100% 3 nM vasopressin; activation, % at 3 µM; actives 0.25% (n = 320,000); Vasopressin V1a receptor (Homo sapiens), P37288;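 active = activation above the mean activation of all tested compounds plus 3 SD, per screening run, cut at about 20% in these data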;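 note: signal is peak over basal fluorescence ratio across a 100 second FLIPR read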
Target sequence (P37288 whole entry, looked up): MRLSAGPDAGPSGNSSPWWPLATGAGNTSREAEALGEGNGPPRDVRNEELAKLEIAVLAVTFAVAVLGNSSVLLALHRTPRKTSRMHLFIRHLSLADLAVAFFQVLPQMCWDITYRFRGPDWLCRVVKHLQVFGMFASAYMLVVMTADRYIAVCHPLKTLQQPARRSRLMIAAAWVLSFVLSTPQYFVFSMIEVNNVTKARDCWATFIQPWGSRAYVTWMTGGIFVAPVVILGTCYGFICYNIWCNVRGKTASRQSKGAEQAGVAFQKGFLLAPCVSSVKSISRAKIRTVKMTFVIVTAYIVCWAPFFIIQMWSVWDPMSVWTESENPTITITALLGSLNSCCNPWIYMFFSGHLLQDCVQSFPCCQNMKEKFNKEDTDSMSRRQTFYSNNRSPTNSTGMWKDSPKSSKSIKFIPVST
TAAR1 antagonist – human TAAR1 antagonists, primary screen, Fluo-8 calcium fluorescence, CHO RD-HGA16 cells; antagonist; inhibition, % at 3 µM; actives 1.5% (n = 360,000);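 active = inhibition above a per-plate cutoff, the mean inhibition of test compounds on that plate plus 3 SD, cut at about 49% in these data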
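Assay system: CHO-derived RD-HGA16 cells stably expressing human TAAR1 plus Gα16. Timing: 140 s kinetic read after compound, 140 s after agonist. Technique: kinetic Fluo-8 calcium fluorescence measurement. Measure: % inhibition of agonist calcium response.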
TAAR1 ag conf – human TAAR1 agonists, retest of hits, confirmation, Fluo-8 calcium fluorescence, CHO RD-HGA16 cells; shares compounds with TAAR1 agonist; scaled: DMSO 0%, maximal phenethylamine 100%; activation, % at 3 µM; actives 82% (n = 2,400); AID 651783, 2012;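 active = activation above a cutoff set at the run's mean compound activation plus 3 SD, cut at about 39% in these data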
Ga16 nonsel ag – nonselective calcium mobilization agonists, CHO-Ga16 cells, counter-screen for hTAAR1 agonist project, cell-based, fluorescence, CHO-Ga16 parental line | shares compounds with TAAR1 agonist | Fluo-8 calcium fluorescence; normalized to maximal ATP response, DMSO zero | actives 50% (n = 2,400) | activation, % at 3 µM;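 active = activation above the run cutoff, the mean activation over all tested wells plus 3 SD, cut at about 12% in these data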
TAAR1 desensitize – TAAR1 desensitization by agonist hits, confirmation, counter-screen for TAAR1 agonist project, cell-based, fluorescence, tachyphylaxis; shares compounds with TAAR1 agonist; CHO RD-HGA16 hTAAR1, Fluo-8 calcium, beta-PEA response inhibition; inhibition, % at 3 µM; actives 46% (n = 2,400);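 active = inhibition above the run cutoff, the mean inhibition of all test compounds plus 3 SD, cut at about 49% in these data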;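 note: beta-PEA stimulus applied at its EC80; loss of beta-PEA calcium signal after compound pretreatment read as receptor desensitization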
Ga16 nonsel ant – inhibition of ATP-evoked calcium response in CHO-Ga16 cells, counter-screen for TAAR1 agonist project, cell-based, fluorescence; shares compounds with TAAR1 agonist; CHO-Ga16 ATP-induced calcium, Fluo-8 fluorescence; inhibition, % at 3 µM; actives 39% (n = 2,400);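 active = inhibition above the plate's mean compound inhibition plus 3 SD, computed per plate, cut at about 22% in these data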
Large screens that a line does not name were inactive (follow-up assays come after a bar, where shown). Compounds with a hit are over-represented: about 2.3% of the library has one in this group of screens.

O=C(CC1CCCC1)N[C@@H](Cc1cccnc1)C(=O)N1CCC[C@H]1C(=O)NCCc1ccccc1Cl	TAAR1 agonist 70, TAAR1 antagonist 78 (no result: OXTR potentiator, OXTR ag, V1aR counter) | TAAR1 ag conf 87 | Ga16 nonsel ag 13 | TAAR1 desensitize 90 | Ga16 nonsel ant inactive
Nc1nc2c(ncn2[C@@H]2O[C@H](C(=O)NCCCc3ccccc3)[C@@H](O)[C@H]2O)c(=O)[nH]1	TAAR1 agonist 56 (no result: OXTR potentiator, OXTR ag, V1aR counter) | TAAR1 ag conf 69 | Ga16 nonsel ag inactive | TAAR1 desensitize inactive | Ga16 nonsel ant inactive
CC(C)(C)c1ccc(-n2ncc3c2CCCC3NC(=O)c2ccco2)cc1 (centres undefined)	none (no result: OXTR potentiator, OXTR ag, V1aR counter)
CCN1C(=O)N[C@H]2C[C@H](C(=O)N3CCCC3)[C@H](C)[C@H](c3ccccc3)C[C@H]21	none (no result: OXTR potentiator, OXTR ag, V1aR counter)
CCOc1ccc(NC(=O)N(Cc2ccc(C)cc2)Cc2ccccn2)cc1	none
O=S(=O)(CS(=O)(=O)c1ccccc1Br)c1ccccc1Br	none (no result: OXTR potentiator, OXTR ag, V1aR counter)
CCCCc1cc(O)c(CCCC)c(O)c1	OXTR ag 86, TAAR1 agonist 113, V1aR counter 81, TAAR1 antagonist 102 | TAAR1 ag conf 130 | Ga16 nonsel ag 95 | TAAR1 desensitize 106 | Ga16 nonsel ant 92
COc1ccc(-c2sc(Nc3ccc(F)c(F)c3F)nc2CCC(=O)NN)cc1	none
CCOCc1c(C(=O)OCC(=O)Nc2ccccc2C(N)=O)oc2ccccc12	none
Cc1ccc(NC(=O)c2cccnc2)cc1S(=O)(=O)N1CCOCC1	none
CN(C(=O)c1cccc(NC(=O)c2ccccc2)c1)C1CCCCC1	none
O=C(COC(=O)c1n[nH]c(=O)c2ccccc12)Nc1cccc(S(=O)(=O)N2CCOCC2)c1	none (no result: OXTR potentiator, OXTR ag, V1aR counter)
COc1ccc(CNCc2ccco2)cc1OCc1ccccc1	none
O=C(CC1C(=O)NCCN1Cc1ccccn1)NCCc1ccccc1F (centres undefined)	TAAR1 agonist 78 | TAAR1 ag conf 97 | Ga16 nonsel ag inactive | TAAR1 desensitize 72 | Ga16 nonsel ant inactive
O=C(Nc1ccncc1)c1ccc(Cl)c(Cl)c1	TAAR1 agonist 56 | TAAR1 ag conf 42 | Ga16 nonsel ag 19 | TAAR1 desensitize inactive | Ga16 nonsel ant inactive
Cc1nc2c(C(=O)NCCc3ccccc3Cl)c[nH]n2c(=O)c1Cl	TAAR1 agonist 83.8, TAAR1 antagonist 61.2 | TAAR1 ag conf 79.7 | Ga16 nonsel ag 13.8 | TAAR1 desensitize 82.5 | Ga16 nonsel ant inactive
CC1CCC(n2c(=S)[nH]c3ccccc3c2=O)CC1 (centres undefined)	none
CC1NC(=O)NC1CCCCCC(=O)NCCc1ccccc1 (centres undefined)	TAAR1 agonist 48 | TAAR1 ag conf 78 | Ga16 nonsel ag inactive | TAAR1 desensitize 74 | Ga16 nonsel ant inactive
c1ccc(NCCc2ccccn2)cc1	none (no result: OXTR potentiator, OXTR ag, V1aR counter)
CC(C)=C1C2CCC1C(C(=O)NCCc1ccccc1)C2C(=O)O (centres undefined)	TAAR1 agonist 62, TAAR1 antagonist 88 | TAAR1 ag conf 80 | Ga16 nonsel ag inactive | TAAR1 desensitize 90 | Ga16 nonsel ant inactive
O=C(O)C1CC=C(Cl)CC1C(=O)NCC1OCCc2ccccc21 (centres undefined)	none (no result: TAAR1 agonist, TAAR1 antagonist) | Ga16 nonsel ag inactive | Ga16 nonsel ant inactive
C[C@H](O)[C@@H]1C(=O)N2CCc3ccc(-c4ccccc4)cc3[C@@H]2C[C@@H]1N(C)C(=S)Nc1ccc(F)cc1	TAAR1 agonist 65.7 (no result: OXTR potentiator, OXTR ag, V1aR counter) | TAAR1 ag conf 70.1 | Ga16 nonsel ag 34.2 | TAAR1 desensitize 49.2 | Ga16 nonsel ant 46.3
COc1ccc(NC(=O)Nc2sc(NS(=O)(=O)c3ccccc3)nc2C)cc1	none
CSc1ncnc2c1ncn2CCCNCCc1ccccn1	TAAR1 agonist 69 (no result: OXTR potentiator, OXTR ag, V1aR counter) | TAAR1 ag conf 82 | Ga16 nonsel ag inactive | TAAR1 desensitize inactive | Ga16 nonsel ant inactive
O=C(Nc1ccc(Br)cc1F)c1ccc2nsnc2c1	none
Fc1ccc(C2=CC(c3ccco3)n3ncnc3N2)cc1 (centres undefined)	none (no result: TAAR1 agonist, TAAR1 antagonist)
CN1C(=O)CSc2ccc(NC(=O)N3CCN(c4ccccn4)CC3)cc21	none
COc1ccc(NC(=O)c2cn(-c3ccccc3)nc2-c2ccncc2)cc1	none
N#Cc1c(N)n[nH]c1Cc1cccc2ccccc12	none
c1ccc(CNc2ncnc3c2cnn3Cc2ccccc2)cc1	OXTR ag 25, TAAR1 agonist 102, V1aR counter 21 | TAAR1 ag conf 82 | Ga16 nonsel ag 47 | TAAR1 desensitize inactive | Ga16 nonsel ant 25
CN1CCN(C(=O)C2CCC(=O)N(CCc3cccc(F)c3)C2)CC1 (centres undefined)	none
C=CCNCCCOc1ccc(C(C)(C)c2ccccc2)cc1	TAAR1 agonist 61 | TAAR1 ag conf 90 | Ga16 nonsel ag 25 | TAAR1 desensitize 64 | Ga16 nonsel ant inactive
COc1ccc2c(OC)cc(=O)n(C)c2c1	TAAR1 agonist 67.5 | TAAR1 ag conf inactive | Ga16 nonsel ag inactive | TAAR1 desensitize inactive | Ga16 nonsel ant inactive
Cn1c(CN2CCCC2)nc2cc(NS(=O)(=O)c3ccc(Cl)cc3)ccc21	TAAR1 agonist 69 | TAAR1 ag conf 93 | Ga16 nonsel ag 30 | TAAR1 desensitize inactive | Ga16 nonsel ant inactive
O=C(O)c1ccc(CNC(=O)c2ccc(C(F)(F)F)cc2)cc1	none
O=C(COc1ncnc2ccccc12)NC1CCCCC1	none
CCOC(=O)c1c(-c2cccs2)csc1NC(=O)CN1CCOCC1	TAAR1 agonist 44 | TAAR1 ag conf inactive | Ga16 nonsel ag 38 | TAAR1 desensitize inactive | Ga16 nonsel ant 35
CCc1ccc(CNC(=O)c2cc3c(C)nc4ccccc4c3o2)cc1	none
